Screening data deposited in PubChem by several laboratories.
A selection: hits, their analogues and other compounds. The true share with any hit is near 2%.
NR2E3 ag-1 – NR2E3 agonists in two-hybrid cells, primary screen, cell-based, luminescence, CHO-S, Gal4-NCOR/VP16-NR2E3 | luciferase | inhibition of corepressor binding, % at 3.98 µM | 360,000 tested, 0.35% active;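 active means inhibition above the mean of all tested compounds plus 3 SD, cut at about 70% in these data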;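 further: higher means lower luciferase signal from less NR2E3 corepressor binding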
NR2E3 ag-2 – inhibitors of NR2E3-RetCOR corepressor binding, primary screen, NR2E3 agonist project, biochemical, TR-FRET, GST-NR2E3, biotin-RetCOR | 320,000 tested, 0.12% active | AID 2300, 2010 | inhibition of corepressor binding, % at 4.78 µM | Photoreceptor-specific nuclear receptor (Homo sapiens), Q9Y5X4 | 1536-well;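 active means percent inhibition above the cutoff of mean plus 3 SD of all tested compounds, set per screening campaign, cut at about 20% in these data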
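Format: 1536-well format; test system: GST-NR2E3 and biotin-RetCOR proteins; read-out basis: percent inhibition of TR-FRET ratio; timing: 5 h incubation at 4 °C; detection: time-resolved FRET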
PG9 Ab binder – binders of HIV-1 gp120 antibody PG9, primary screen, biochemical, TR-FRET; inhibition, % at 6.7 µM; 360,000 tested, 0.43% active; TR-FRET gp120-PG9 antibody binding; AID 624416, 2012; in the data active means inhibition above about 8.5%
Neddyl block – inhibitors of cullin neddylation, primary screen, biochemical, TR-FRET, uHTS, NAE and Ubc12. calls only at 25 µM. 360,000 tested, 0.58% active. AID 651699, 2012; in the data active means inhibition above about 36%
Target sequence (P61081 whole entry, looked up): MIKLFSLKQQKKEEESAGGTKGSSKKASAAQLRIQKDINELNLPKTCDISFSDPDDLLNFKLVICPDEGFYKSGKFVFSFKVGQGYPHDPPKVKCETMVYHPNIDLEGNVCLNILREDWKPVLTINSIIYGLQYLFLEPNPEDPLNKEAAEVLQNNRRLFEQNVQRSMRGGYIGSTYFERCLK
Target sequence (Q13564 whole entry, looked up): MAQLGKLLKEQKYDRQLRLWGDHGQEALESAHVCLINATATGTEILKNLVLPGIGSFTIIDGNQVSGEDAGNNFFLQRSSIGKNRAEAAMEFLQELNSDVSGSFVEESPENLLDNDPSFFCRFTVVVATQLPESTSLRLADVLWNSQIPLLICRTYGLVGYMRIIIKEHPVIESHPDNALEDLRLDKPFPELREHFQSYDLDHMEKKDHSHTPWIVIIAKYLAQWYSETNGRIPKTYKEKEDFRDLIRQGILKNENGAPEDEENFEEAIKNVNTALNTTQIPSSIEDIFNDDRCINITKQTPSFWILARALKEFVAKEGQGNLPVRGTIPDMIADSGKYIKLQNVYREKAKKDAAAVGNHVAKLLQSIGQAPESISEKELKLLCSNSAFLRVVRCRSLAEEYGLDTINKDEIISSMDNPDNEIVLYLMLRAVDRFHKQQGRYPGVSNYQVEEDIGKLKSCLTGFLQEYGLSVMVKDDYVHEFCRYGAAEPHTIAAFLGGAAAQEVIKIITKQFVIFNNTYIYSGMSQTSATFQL
Rev-erbA mod – modulators of Rev-erb alpha DNA binding, primary screen, biochemical, FITC-DNA, fluorescence polarization, uHTS; 370,000 tested, 0.79% active; Rev-erbα–FITC-DNA binding, 90 min; Nuclear receptor subfamily 1 group D member 1 (Homo sapiens), P20393; activity, % at 10 µM;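 active means activity above about 14%, limit read from the data; passing the limit was not always enough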
Rev-erbA confirm – modulators of Rev-erb alpha DNA binding, confirmation, biochemical, FITC-DNA, fluorescence polarization, single point | shares compounds with Rev-erbA mod | 90 min | activation, % at 25 µM | 3,000 tested, 61% active | AID 1259319, 2017;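 active means activation at or above a set limit, or at least 3 SD above the negative control mean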
RORg DNA counter – modulation of RORgamma DNA binding, dose response, counter-screen for Rev-erb alpha modulator project, biochemical, fluorescence polarization, FITC-DNA. purified RORgamma protein-FITC-DNA binding. shares compounds with Rev-erbA mod. IC50, µM. 910 tested, 8% active;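 active means Compounds whose fitted half-maximal concentration for disrupting protein-DNA binding is below 10 micromolar; the record names Rev-erb in its text, so the target is in doubt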
Large screens that a line does not name were inactive (follow-up assays come after a bar, where shown).

CN(C(=O)c1ccc(NC(=O)Cc2cccc(NC(=O)C3CCCN(C(=O)C4CC4)C3)c2)cc1)C1CC1 (stereo not given)	none (no result: NR2E3 ag-2)
Cc1ccc(/C=N/c2sc(Cc3ccccc3)c(C)c2C(N)=O)o1	Rev-erbA mod 29.5 | Rev-erbA confirm inactive
CCCCC[n+]1ccn(-c2nc3ccccc3nc2[N-]S(=O)(=O)c2ccccc2)c1	none
CCN(C(=O)COC(=O)/C(C#N)=C/c1ccc(N(C)C)cc1)C1CCS(=O)(=O)C1 (stereo not given)	none (no result: NR2E3 ag-2)
COCCN=C1NN=C(c2cc(C)n(CC3CCCO3)c2C)CS1 (stereo not given)	none
O=C1CCCN1CCCNc1nc2c(S(=O)(=O)c3ccc(Br)cc3)nnn2c2ccccc12	Rev-erbA mod 30.6 | Rev-erbA confirm inactive
O=C(c1ccccc1)n1c(=O)c(F)cn(COCCBr)c1=O	none
COc1cc2oc(=O)c3c(c2cc1OCC(=O)c1c(C)n(C)c2ccccc12)CCCC3	Rev-erbA mod 36 | Rev-erbA confirm inactive
COc1ccccc1NC(=O)c1cnc(SCC(=O)NCCc2ccccc2)n(C)c1=O	Rev-erbA mod 14 | Rev-erbA confirm 32 | RORg DNA counter inactive
Cc1ccc2nsnc2c1NC(=O)c1sc2ccccc2c1Cl	Rev-erbA mod 31 | Rev-erbA confirm 32 | RORg DNA counter inactive
Oc1cccc(C2c3[nH]c4ccccc4c3CCN2Cc2ccoc2)c1 (stereo not given)	none
CC(COc1ccc(C#N)cc1F)CN1CCC(C(O)(c2ccccc2)c2ccccc2)CC1 (stereo not given)	none (no result: NR2E3 ag-1, NR2E3 ag-2, PG9 Ab binder, Neddyl block)
Cc1cc(C)c2nc(NC(=O)c3ccco3)sc2c1	none (not shown: Neddyl block)
COC(=O)c1c(NC(=O)c2ccc(N(C)S(=O)(=O)c3ccc(C)cc3)cc2)sc2c1CCCC2	Rev-erbA mod 34.0 | Rev-erbA confirm inactive
O=C(Nc1cccnc1)c1sc2cccc(F)c2c1Cl	none
CC(=O)N(C(C)=O)N1C(=O)c2cccc3c(N4CCOCC4)ccc(c23)C1=O	Rev-erbA mod 17.3 | Rev-erbA confirm inactive
Nc1nc(-c2ccccc2)c(N=Nc2ccccc2Cl)s1	Rev-erbA mod 30 | Rev-erbA confirm 27
Cc1cc(NC(=O)CSc2nc(-c3ccccc3Cl)nc3c2c(=O)n(C)c(=O)n3C)no1	Rev-erbA mod 28 | Rev-erbA confirm inactive
N#C/C(=N\Nc1ccc([N+](=O)[O-])cc1)C(=N)N1CCOCC1	none
CCOC1=C2[C@@H](CN(S(=O)(=O)c3ccc(C)cc3)[C@H]2c2ccccc2F)[C@H]2C(=O)N(C3CCCCC3)C(=O)[C@H]2C1	none (no result: NR2E3 ag-2)
CCOc1ccc(NC(=O)c2sc3nc(N4CCOCC4)c4c(c3c2N)CC(C)(C)OC4)cc1	Rev-erbA mod 33.4 | Rev-erbA confirm inactive
CC(C)Nc1ncnc2c1cnn2-c1ccccc1	none
O=C1NC(=O)c2c(Br)c(Br)c(Br)c(Br)c21	Rev-erbA mod 395 (no result: NR2E3 ag-2) | Rev-erbA confirm 442 | RORg DNA counter 7.5
COCCn1c(=NC(=O)c2ccc3c(c2)OCCO3)sc2cc(S(N)(=O)=O)ccc21	Rev-erbA mod 28.9 | Rev-erbA confirm 38.3 | RORg DNA counter inactive
Clc1ccc(-c2ccnc(-n3cccc3)n2)s1	Rev-erbA mod 17.9 | Rev-erbA confirm inactive
Cc1ccc(S(=O)(=O)c2nnn3c2nc(N2CCC(C(N)=O)CC2)c2ccccc23)cc1C	none
CN(C)c1ccc(/C=C(\C#N)C(=O)OCC(=O)N(C)C2CCS(=O)(=O)C2)cc1 (stereo not given)	Rev-erbA mod 20 | Rev-erbA confirm 16
COc1cccc2cc(C(=O)C3=C(O)C(=O)N(CCN4CCOCC4)C3c3ccc(C)o3)oc12 (stereo not given)	none
CCCc1nc2ccccc2c(=O)n1CC(=O)c1ccccc1	none
CSc1ccc(CN2CCC2(C)C(=O)Nc2cccc(Oc3ccccc3)c2)cc1 (stereo not given)	none (no result: NR2E3 ag-2)
CCOC(=O)c1c(C2CC2)csc1NC(=O)COC(=O)c1cnc(Cl)c(Cl)c1	Rev-erbA mod 81.0 | Rev-erbA confirm 80.3 | RORg DNA counter inactive
CCCCn1nnnc1C(c1cc2ccccc2o1)N1CCN(C(=O)OC(C)(C)C)CC1 (stereo not given)	none (no result: NR2E3 ag-2)
CN(C)c1ccc(C#Cc2ccc3cc(CCCO)oc(=O)c3c2)cc1	Rev-erbA mod 28 | Rev-erbA confirm inactive
Cc1cccc(S(=O)(=O)NC(=O)C2(C)CCN2C(=O)Cc2ccc(Cl)cc2Cl)c1 (stereo not given)	none (no result: NR2E3 ag-2)
CCNC(=S)NNC(=O)CSc1nc2ccccc2c(=O)n1-c1ccc(Cl)cc1	none (no result: NR2E3 ag-1, NR2E3 ag-2, PG9 Ab binder, Neddyl block)
CC12CCC(=O)N1C(C(=O)Nc1cc(C(F)(F)F)ccc1N1CCCCC1)CS2 (stereo not given)	Rev-erbA mod 15 | Rev-erbA confirm inactive
CCOC(=O)Cc1csc(/N=C/c2c(O)n(-c3ccc(C)c(C)c3)c(=O)c3ccccc23)n1	Rev-erbA mod 23 (not shown: Neddyl block) | Rev-erbA confirm inactive
O[C@H](COc1cccc(C(F)(F)F)c1)CN1CCC(C(O)(c2ccccc2)c2ccccc2)CC1	none (no result: NR2E3 ag-1, NR2E3 ag-2, PG9 Ab binder, Neddyl block)
O=C(Nc1cccc(-c2nc3ncccc3o2)c1)c1sc2cc(Cl)ccc2c1Cl	Rev-erbA mod 31 | Rev-erbA confirm 17
Cc1cc(Cl)ccc1OCC(=O)N/N=C/c1ccc[nH]1	none (no result: NR2E3 ag-1, NR2E3 ag-2, PG9 Ab binder, Neddyl block)
CCOC(=O)c1c(NC(=O)c2ccc(S(=O)(=O)N3CCOCC3)cc2)sc2c1CCN(C)C2	none
CCn1cc(C(=O)NCCc2ccccc2C)c(=O)c2ccc(C)nc21	Rev-erbA mod 43.6 (no result: NR2E3 ag-2) | Rev-erbA confirm 51.9 | RORg DNA counter 3.77
Cc1ccc(C)c2nc(SCC(=O)N3CCCc4ccccc43)c(C#N)cc12	Rev-erbA mod 61 | Rev-erbA confirm 72 | RORg DNA counter inactive
CC1CCCCN1C(=O)c1ccc(CNC(=O)c2cccc(Br)c2)cc1 (stereo not given)	none (no result: NR2E3 ag-1, NR2E3 ag-2, PG9 Ab binder, Neddyl block)
O=C1N[C@@H](Cc2ccccc2)C(=O)N2[C@H]1CSCCS2(=O)=O	none (no result: NR2E3 ag-1, NR2E3 ag-2, Neddyl block)
Cc1ccc(Cl)cc1N1CCN(S(=O)(=O)c2ccc(-c3ccc(=O)[nH]n3)o2)CC1	Rev-erbA mod 135 | Rev-erbA confirm 138 | RORg DNA counter inactive
O=C(Nc1ccccn1)c1sc2cccc(F)c2c1Cl	Rev-erbA mod 25.4 | Rev-erbA confirm inactive
CC(C)(C)[C@H]1COC(=O)CC/C=C\C[C@@H](CC(=O)N(CCO)Cc2ccccc2)C(=O)N1	none (no result: NR2E3 ag-2)
COc1ccc(C)cc1NC(=O)c1cnc2scc(C)n2c1=O	Rev-erbA mod 26.7 (no result: NR2E3 ag-2) | Rev-erbA confirm inactive
CN(C)c1ccc(/C=C(\C#N)C(=O)NCc2ccco2)cc1	none (no result: NR2E3 ag-1, PG9 Ab binder, Neddyl block, Rev-erbA mod)
CCN(C(=O)CSc1nc(C)nc2sc(C)c(C)c12)c1ccc(F)cc1	Rev-erbA mod 24.4 | Rev-erbA confirm inactive
CN(C)CCCNC(=O)C[C@H]1C[C@H](C(=O)N2CCCCC2)[C@@]2(CCc3ccccc3)c3[nH]c4cc(-c5ccco5)ccc4c3CCN2C1=O	none (not shown: NR2E3 ag-2, Neddyl block)
